This is a sample that favours compounds with a hit; in the whole collection about 0.97% have one here.
Dynein cargo inh: blocks dynein driven cargo transport along microtubules | 3617.4 mouse cells, GR-EGFP nuclear translocation imaging; test concentration mostly 20 µM; stimulated with dexamethasone, 1 µM; stronger effect = lower value | z-score, hits read low | 220,000 tested, 0.47% active;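 active = plate z-score of nuclear minus cytoplasmic receptor signal below a set negative limit, without overly bright fluorescence or cell loss, cut at about -3.5 in these data, passing the limit was not always enough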;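 note: z-score of nuclear minus cytoplasmic ring GR-EGFP intensity difference per well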
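Buffer or medium: tet-free, stripped-serum medium; reagent: dexamethasone at 1.0 µM final, 30 min; incubation: 48 h induction, 1 h compound, 30 min dex at 37 °C; measured by: formaldehyde fixation, Hoechst nuclear stain, 10x automated fluorescence imaging; read-out: nuclear-to-cytoplasmic GR-EGFP distribution per well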
TNF death inh: blocks TNF-alpha induced death of Jurkat FADD-/- cells | 220,000 tested, 0.068% active | Jurkat FADD-/- TNF necroptosis rescue, ATP luminescence, 24 h; 0 = TNF only, 100 = no-TNF cells | activation (protection from cell death), % at 10 µM;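 active = activation, meaning protection from cell death, of at least 50% relative to plate controls; inactive = activation below 50%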;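 note: necroptosis triggered by 40 ng/mL TNF-alpha added together with compound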
Beta2AR agonist: agonists of human beta-2 adrenergic receptor inducing internalization. P07550. Am2.2-beta2AR cells, FAP receptor internalization, flow cytometry. response, % (no concentration beside the values). 340,000 tested, 0.43% active;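 active = response above a set limit, near 3 SD of response in nonfluorescent compounds, cut at about 42% in these data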
Target sequence (P07550 whole entry, looked up): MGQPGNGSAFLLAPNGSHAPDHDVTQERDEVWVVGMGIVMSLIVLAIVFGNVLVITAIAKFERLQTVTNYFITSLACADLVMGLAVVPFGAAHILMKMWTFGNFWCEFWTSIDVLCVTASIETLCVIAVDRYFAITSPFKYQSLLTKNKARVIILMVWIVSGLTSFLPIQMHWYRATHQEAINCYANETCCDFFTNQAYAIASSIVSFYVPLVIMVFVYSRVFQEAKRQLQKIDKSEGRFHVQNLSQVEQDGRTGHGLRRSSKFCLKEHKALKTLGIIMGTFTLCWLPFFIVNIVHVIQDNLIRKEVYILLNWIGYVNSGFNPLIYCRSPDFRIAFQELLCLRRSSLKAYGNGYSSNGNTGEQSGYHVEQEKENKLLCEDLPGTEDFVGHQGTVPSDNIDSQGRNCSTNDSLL
zVAD death inh: blocks zVAD induced death of L929 cells; L929 zVAD necroptosis rescue, ATP luminescence, 24 h; with zVAD 60 µM; viability rescue, % at 10 µM; 220,000 tested, 0.38% active; AID 1377;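 active = activation, scaled between plate controls, above about 75%, limit read from the data; inactive = activation under that limit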;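 note: 0% = zVAD with DMSO and 100% = DMSO alone without zVAD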
Mdm2 ligase inh: Mdm2 E3 ligase (human) inhibition; cell-based MDM2 ubiquitination luciferase reporter, 2 h; 0 = plate control, 100 = twice control, blank-subtracted; signal enhancement, % at 5 µM; 210,000 tested, 0.11% active; AID 1230;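 active = signal enhancement of 30% or more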;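 note: luminescence tracks abundance of the self-degrading MDM2-luciferase fusion protein; higher signal means inhibition of MDM2 E3 ligase activity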
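system = mammalian cells stably expressing self-ubiquitinating, self-degrading MDM2 E3–luciferase fusion | quantity = 2000 cells per well seeded | incubation = 4 h cell settling then 2 h compound exposure, 37 °C | signal = SteadyLite luminescence, 15 min reagent step | benchmarks = plate control and blank wells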
Dynein confirm: dynein cargo transport inhibition, confirmation; calls only at 20 µM; shares compounds with Dynein cargo inh; 3617.4 GR-EGFP nuclear translocation imaging, dexamethasone-induced; 1,000 tested, 69% active; AID 463116;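 active = inhibition of receptor movement into the nucleus at or above a set limit in both runs, with normal cell brightness and cell count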;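 note: dexamethasone at 1 µM final in well for 30 min; nuclear minus cytoplasmic GR-EGFP mean intensity difference in channel 2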
* = called active by the depositor; i = inactive; ? = inconclusive; · = not tested or not shown; + = active, no number.

SMILES | Dynein cargo inh | TNF death inh | Beta2AR agonist | zVAD death inh | Mdm2 ligase inh | Dynein confirm
COc1ccc(/C=N\Nc2ccccn2)c(OC)c1 | · | · | -4 | · | · | ·
CCOC(=O)c1c(C)[nH]c(C(=O)CN2C(=O)NC(C)(CC(C)C)C2=O)c1C (stereo unspecified) | 0.59 | -2 | 5 | 2 | -15 | ·
CSCC[C@H](NC(=O)COc1ccc(Cl)cc1Cl)c1nc2ccccc2[nH]1 | 0.035 | 4 | -13 | 1 | -11 | ·
COc1ccccc1NS(=O)(=O)c1cc(N=N/C(C(=O)Nc2ccc(Cl)cc2)=C(/C)O)ccc1C | · | · | 0 | · | · | ·
CCN1C(=O)/C(=C\c2ccncc2)SC1=Nc1ccc(C)c(C)c1 | -3 | 1 | 8 | 1 | 1 | ·
COc1ccc2c(c1)CCc1c(C(=O)Nc3cc(C)n(Cc4ccc(Cl)cc4)n3)noc1-2 | -1.2 | 1 | 1 | 4 | -10 | ·
Cc1cccc2sc(NC(=O)CSc3cn[nH]n3)nc12 | · | · | 5 | · | · | ·
CCCCCCN(C(=O)CCl)c1ccccc1 | -4.7* | -24 | 14 | -1 | 4 | +
CCN(CC)CCCNC(=O)Cn1cnc2sc(C)c(S(=O)(=O)N3CCC(C)CC3)c2c1=O | · | · | 18 | · | · | ·
O=C(CSc1n[nH]c(-c2ccncc2)n1)Nc1ccccn1 | 0.52 | 1 | -2 | 1 | -10 | ·
CC(=O)N(C1CC(C)C(C#N)(C#N)C1(C#N)C#N)N(C)C (stereo unspecified) | -6.8* | -18 | 23 | 4 | 2 | +
CC(C)COc1cc(=O)[nH]c(SCC(C)C)n1 | -4.2* | -2 | 10 | 0 | -6 | i
O=C1CCCC(O)=C1C(C#Cc1ccccc1)C1=C(O)CCCC1=O | -5.5* | -5 | 10 | 1 | -15 | +
O=C(Oc1coc(CSc2ncccn2)cc1=O)c1cccc([N+](=O)[O-])c1 | -0.65 | 0 | 8 | 1 | -5 | ·
O=c1c(Cl)nc2cc(Cl)ccc2n1CCNc1ncc(C(F)(F)F)cc1Cl | -4.5* | -25 | -15 | 2 | -22 | i
CC(NC1CCCC1)c1ccccc1 (stereo unspecified) | -1 | 1 | -1 | 5 | -3 | ·
CCOC(=O)Cn1nnnc1CN(Cc1ccc(OC)cc1)Cc1cc2cc(C)ccc2[nH]c1=O | -0.56 | 1 | 39 | 0 | -8 | ·
COc1ccc2nc(Nc3sc4c(c3C(N)=O)CCCC4)sc2c1 | -1.1 | 4 | 6 | 13 | -7 | ·
Cc1nn(Cc2ccc(Cl)cc2)c(C)c1NC(=O)C1CC=CCC1C(=O)O (stereo unspecified) | -0.16 | 0 | -3 | 0 | 0 | ·
CCOC(=O)C(C(=O)OCC)C(C(=O)OCC)N1CCOCC1 (stereo unspecified) | -4.6* | -6 | 19 | 1 | 3 | +
Oc1ccc(/C=N/N2CCN(c3ccccn3)CC2)cc1 | -0.31 | -7 | 4 | -1 | -66 | ·
CCC(=O)Nc1ccc(/C=C(\C(C)=O)C(=O)c2ccccc2)cc1 | -4.1* | -19 | -3 | -2 | -23 | +
S=c1sc2c(N3CCOCC3)ncnc2n1-c1ccccc1 | -0.44 | 0 | -3 | 0 | -16 | ·
COc1ccc(F)cc1C(=O)C1CCCN(C(=O)Cc2c(C)noc2C)C1 (stereo unspecified) | -0.26 | 0 | -3 | 1 | -3 | ·
CC(C)N(CCn1c(=S)[nH]c2ccccc2c1=O)C(C)C | 0.53 | 2 | -11 | -1 | -12 | ·
SMILES | Dynein cargo inh | TNF death inh | Beta2AR agonist | zVAD death inh | Mdm2 ligase inh | Dynein confirm
Cc1[nH]c2ccccc2c1CN1CCc2ccccc2C1 | -3.8* | -13 | 7 | 6 | -12 | i
CN(C(=O)COC(=O)c1nc(Cl)c(Cl)c(Cl)c1Cl)C1CCS(=O)(=O)C1 (stereo unspecified) | -4.6* | 6 | 6 | 43 | -4 | +
O=C(N/N=C/c1ccc(Cl)cc1Cl)c1n[nH]c2c1CCCC2 | -0.26 | -5 | -2 | 1 | -14 | ·
CCOc1nc(C#N)nc(N2CCCCC2)n1 | -3.5* | -18 | -1 | -1 | -20 | +
COc1ccc2nc(/C(C#N)=C\c3ccc(Oc4ccc([N+](=O)[O-])cn4)cc3)[nH]c2c1 | -0.34 | 5 | 24 | 4 | -6 | ·
CCCN1C(=O)/C(=C\c2ccncc2)SC1=Nc1ccccc1 | -4.4* | -1 | 7 | -1 | 3 | i
CN(C)c1nc(C=C(C#N)C#N)c(Cl)n1-c1ccc(F)cc1 | -6.6* | -3 | 52* | 3 | 24 | +
COC/C=C/C1=CC2=CC(=O)C(C)(OC(=O)c3cnc4ccccc4n3)C(=O)C2=CN1Cc1ccc(OC)cc1 (stereo unspecified) | -5.2* | -9 | -7 | 70 | 8 | +
COC(=O)c1cc(=O)n(CCc2ccc(OC)c(OC)c2)c(=Nc2ccc(F)c(Cl)c2)s1 | -4* | -5 | 22 | -1 | -8 | +
O=[N+]([O-])c1cccnc1S(=O)(=O)c1ccccc1 | · | · | 1 | · | · | ·
COc1ccc2ccccc2c1/C=N/NC(=O)c1sc(N)c(C#N)c1C | -0.51 | 3 | 9 | 1 | -41 | ·
CCOc1cc(S(=O)(=O)NCC2OCCc3ccccc32)c(OCC)cc1-n1cnnn1 (stereo unspecified) | -0.11 | 0 | -5 | -1 | -15 | ·
COc1ccc(N(C(=O)CCl)C(C(=O)NCCc2ccccc2)c2cccs2)cc1 (stereo unspecified) | -5.3* | -13 | 41 | 2 | -14 | +
N#CC(C#N)=Cc1cc2ccccc2nc1N1CCCCC1 | -4.4* | 0 | 6 | 4 | 2 | ?
O=C(O)C1C2C=CC(C2)C1C(=O)Nc1cccc(C(F)(F)F)c1 (stereo unspecified) | · | · | 10 | · | · | ·
N#CCCn1nc(Cc2cccc3ccccc23)c(C#N)c1N | · | · | 1 | · | · | ·
CCOC(=O)c1ccc(NC(=O)CN2C(=O)CSCC2=O)cc1 | -0.25 | 2 | 6 | 2 | -15 | ·
CC1CCCC(C)N1C(=O)COC(=O)c1ccc[nH]c1=O (stereo unspecified) | -0.24 | 0 | -4 | 0 | 0 | ·
Cc1nc2ccccc2c(=O)n1/N=C/c1ccc([N+](=O)[O-])o1 | -4* | -27 | · | -1 | 7 | +
O=C(NC(=S)Nc1nc2c(s1)CCCC2)c1ccc(C(=O)c2ccccc2)cc1 | -0.74 | 0 | -1 | 0 | -3 | ·
O=c1c2ccccc2sn1-c1ccccc1 | -5.2* | -10 | -20 | 0 | -18 | +
Clc1ncnc2scc(C3COc4ccccc4O3)c12 (stereo unspecified) | -4.2* | -14 | 13 | 0 | 0 | +
Cc1cccc2cc3c(N)c(C(=O)N4CCc5ccccc54)sc3nc12 | -11 | -2 | -245 | 2 | -10 | i
CS(=O)(=O)c1ccc(S(=O)CC(=O)Oc2ccc(Cl)cc2)c([N+](=O)[O-])c1 (stereo unspecified) | -6.5* | -2 | · | -1 | 3 | +

Screening data deposited in PubChem BioAssay by several laboratories.
